In the library only some 4.7% were active in any assay of this set; here they are far more common.
Jurkat NFkB inh – inhibitors of the PMA/ionomycin-induced NF-kB reporter in Jurkat cells; inhibition, % at 4 µM; 330,000 tested, 0.53% active; PMA/ionomycin-induced NF-kB luciferase reporter, luminescence; in the data active = inhibition above about 50%
aSyn 5UTR inh – 5' untranslated region of α-synuclein, MLPCN primary screen | 300,000 tested, 0.82% active | alpha-synuclein 5'UTR reporter, inhibitor activity | inhibition, % (tested at 7.5 µM); in the data active = inhibition above about 60%;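 note: H4 neuroglioblastoma cells stably carrying SNCA 5'UTR luciferase fusion; 0% = DMSO wells and 100% = positive control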
Mdm2 MdmX PPI – inhibitors of human Mdm2/MdmX interaction. SaOS-2 split-luciferase Mdm2/MdmX complementation, luminescence. inhibition, % at 8 µM. 330,000 tested, 3% active;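 active = inhibition of at least 50% at 8 µM in the primary screen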
Target sequence (O15151 whole entry, looked up): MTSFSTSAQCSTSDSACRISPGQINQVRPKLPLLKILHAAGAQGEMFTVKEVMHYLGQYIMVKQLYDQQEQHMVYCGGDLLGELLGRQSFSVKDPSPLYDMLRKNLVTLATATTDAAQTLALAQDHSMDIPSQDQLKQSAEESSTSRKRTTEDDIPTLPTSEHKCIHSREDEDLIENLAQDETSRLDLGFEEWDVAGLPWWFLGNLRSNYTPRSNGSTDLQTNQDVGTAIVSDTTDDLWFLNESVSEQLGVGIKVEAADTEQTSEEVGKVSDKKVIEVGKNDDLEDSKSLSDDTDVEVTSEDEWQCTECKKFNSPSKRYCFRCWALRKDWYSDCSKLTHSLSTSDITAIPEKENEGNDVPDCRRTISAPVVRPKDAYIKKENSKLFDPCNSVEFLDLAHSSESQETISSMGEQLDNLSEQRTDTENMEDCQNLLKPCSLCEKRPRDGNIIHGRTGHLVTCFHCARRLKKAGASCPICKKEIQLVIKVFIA
Target sequence (Q00987 whole entry, looked up): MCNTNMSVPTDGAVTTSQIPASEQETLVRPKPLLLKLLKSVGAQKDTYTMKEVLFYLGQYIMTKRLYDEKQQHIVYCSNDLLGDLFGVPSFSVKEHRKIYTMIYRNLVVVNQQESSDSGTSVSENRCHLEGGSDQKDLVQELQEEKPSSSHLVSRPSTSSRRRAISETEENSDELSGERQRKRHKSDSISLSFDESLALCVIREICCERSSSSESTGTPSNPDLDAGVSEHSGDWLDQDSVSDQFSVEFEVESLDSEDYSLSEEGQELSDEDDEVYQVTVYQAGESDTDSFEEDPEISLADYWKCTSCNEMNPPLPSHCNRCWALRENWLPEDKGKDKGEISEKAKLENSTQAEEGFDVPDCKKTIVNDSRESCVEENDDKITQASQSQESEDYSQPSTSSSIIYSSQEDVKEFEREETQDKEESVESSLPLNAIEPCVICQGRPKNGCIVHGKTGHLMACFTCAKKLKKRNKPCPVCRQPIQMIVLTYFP
697 NFkB inh – inhibitors of the PMA/ionomycin-induced NF-kB reporter in 697 B cells; 697 B-cell NF-kB luciferase reporter, 16 h; inhibition, % at 4 µM; 330,000 tested, 0.33% active; AID 435022; in the data active = inhibition above about 35%
VIM-2 inhibitor – blocks Pseudomonas aeruginosa VIM-2 metallo-beta-lactamase; purified VIM-2, nitrocefin hydrolysis, epi-absorbance fluorescence; inhibition, % at 5.6 µM; 290,000 tested, 0.89% active; AID 1527;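 active = inhibition above the mean of all tested compounds plus 3 SD, cutoff set per screening run, cut at about 7.5% in these data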;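 note: red hydrolysis product quenches plate fluorescence so inhibitors raise well fluorescence; 0% = enzyme with DMSO and 100% = DMSO without enzyme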
IMP-1 inhibitor – inhibitors of Pseudomonas aeruginosa IMP-1 metallo-beta-lactamase; 290,000 tested, 0.45% active; purified IMP-1, nitrocefin hydrolysis, epi-absorbance fluorescence; inhibition, % at 5.6 µM;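 active = inhibition above the mean plus 3 SD of all compounds in the same screening run, cut at about 4.5% in these data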;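 note: 0% = IMP-1 with DMSO and 100% = DMSO wells lacking enzyme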
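Assay system: purified IMP-1; Quantity: IMP-1 0.2 nM before substrate addition; Medium: HEPES buffer pH 7.1 with ZnSO4 and Brij 35; Incubation: 15 min enzyme–compound preincubation, then 25 min nitrocefin reaction, 25 °C; Signal: fluorescence quenching readout, ex 480/em 530 nm; Controls: DMSO with and without IMP-1; Repeats: singlicate testing.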
Jurkat NFkB conf – inhibitors of the PMA/ionomycin-induced NF-kB reporter in Jurkat cells, retest | shares compounds with Jurkat NFkB inh | Jurkat NF-kB luciferase, 16 h | AID 435020 | 2,700 tested, 27% active | inhibition, % at 4 µM;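 active = inhibition reaching about 45% at 4 µM in either replicate, limit read from the data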;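 note: plate controls were PMA/ionomycin stimulated DMSO wells for no effect and unstimulated DMSO wells for full effect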
* = called active by the depositor; / = no result given.

SMILES | Jurkat NFkB inh | aSyn 5UTR inh | Mdm2 MdmX PPI | 697 NFkB inh | VIM-2 inhibitor | IMP-1 inhibitor | Jurkat NFkB conf
Cc1ccc(-c2nnc(SCc3ccccc3F)o2)cc1 | -165 | -81 | -195 | -149 | -1 | -1 | -72
COc1ccc(C(=O)N/C(=C\c2ccco2)C(=O)NCCCn2ccnc2)cc1 | -28 | 3 | -9 | -23 | -3 | 0 | /
CCN(CCCNC(=O)C1CCC(=O)N1Cc1ccc(C)cc1)c1cccc(C)c1 (stereo unspecified) | 57* | 4 | 5 | -7 | -2 | -2 | -26
O=C(COC(=O)c1cc(S(=O)(=O)N2CCCC2)ccc1O)Nc1ccc(F)cc1F | 70* | / | -6 | 18 | / | / | 25
COc1ccc(C2=NOC(C(=O)NCc3ccc(F)cc3)C2)cc1OC (stereo unspecified) | 78* | 82* | 44 | 27 | 2 | -2 | 58*
COc1ccc(C(=O)N(C)Cc2cnn(Cc3ccccc3)c2)cc1S(=O)(=O)N1CCOCC1 | 54* | / | 45 | -48 | / | / | 44
Cc1ccc(S(=O)(=O)N2CCC(C(=O)N3CCC3)CC2)cc1 | 10 | 1 | 25 | 11 | 1 | 1 | /
CC(=O)c1ccc(Nc2c3c(nc4ccccc24)CCCC3)cc1 | 40 | -195 | 45 | -18 | 5 | 0 | /
O=C(COc1ccc(Br)cc1)N/N=C1\SCC(=O)N1c1ccc(F)cc1 | 99* | 1 | 7 | -9 | -3 | 0 | 15
O=C(CSc1nc(N2CCCCC2)nc(N2CCCCC2)n1)Nc1nccs1 | -4 | 24 | 10 | -7 | -1 | -3 | /
COc1ccc(CN(C)C(=O)c2ccc(NS(=O)(=O)c3ccc4[nH]c(=O)[nH]c4c3)cc2)c(OC)c1OC | 0 | / | 11 | 3 | / | / | /
CCOC(=O)Nc1ccc2c(c1)N(C(=O)N1CCN(C)CC1)c1ccccc1S2 | -7 | 3 | 23 | 4 | -1 | -1 | /
CC1CN(c2ncnc3c2cnn3-c2ccc(Cl)cc2)CC(C)O1 (stereo unspecified) | -187 | -59 | -54 | -197 | -4 | -1 | -71
Cc1nc(-c2ccc(NC(=O)c3ccc(Br)o3)cc2)cs1 | -215 | -175 | -191 | -82 | -1 | -2 | -105
Cc1ccc(NC(=O)CSc2nc(-c3ccco3)cc(C(F)(F)F)n2)cc1C | 71* | 51 | 44 | -45 | -3 | -1 | 49*
Cc1onc(C(=O)Nc2sc3c(c2C#N)CCCC3)c1[N+](=O)[O-] | 2 | -17 | -11 | -10 | -2 | -2 | /
Cc1ccccc1C[n+]1cccc2ccccc21 | 13 | -19 | -4 | -22 | / | / | /
COc1ccccc1C(=O)Nc1ccc2c(c1)OCCO2 | -100 | -124 | -47 | -124 | -1 | -3 | /
CC1CCCC(NC(=O)CN2CCN(S(=O)(=O)c3ccc(Br)s3)CC2)C1C (stereo unspecified) | 1 | / | 12 | 5 | / | / | /
CCOC(=O)c1oc2ccc(S(=O)(=O)n3nc(-c4ccc(OC)cc4)cc3N)cc2c1C | 58* | 5 | 47 | -50 | 1 | -3 | 28
Cc1cccc(/C(N)=N/OC(=O)Cc2cccs2)c1 | -76 | -141 | -18 | -32 | 0 | -6 | /
c1ccc(-c2cn3c(n2)-c2ccccc2C3)cc1 | -160 | 48 | -111 | -222 | 0 | -1 | -147
O=C(CSc1nnc(Cn2nnc3ccccc32)o1)N(Cc1ccc(F)cc1)c1ccccc1 | 57* | -11 | 13 | 20 | -3 | -4 | 61*
O=C(Nc1cc(Cl)cc(Cl)c1)N1CCCN(Cc2ccccc2)CC1 | -5 | -24 | 18 | 3 | -2 | 0 | /
O=C(Nc1cccc(Cl)c1N1CCCC1)c1ccc([N+](=O)[O-])o1 | -10 | / | 29 | -10 | -1 | -3 | /
SMILES | Jurkat NFkB inh | aSyn 5UTR inh | Mdm2 MdmX PPI | 697 NFkB inh | VIM-2 inhibitor | IMP-1 inhibitor | Jurkat NFkB conf
Fc1ccc(Nc2ccc3ccccc3n2)c(F)c1 | -211 | 60 | -310 | -242 | -3 | -2 | -138
Cn1c(-c2ccc3c(c2)OCO3)cc(=O)c2ccccc21 | -15 | 22 | 9 | -15 | 0 | -1 | /
O=C(O)c1ccc2c3n(nc2c1)-c1ccc(Cl)cc1CO3 | 59* | -161 | -17 | -22 | 6 | -2 | 10
Cc1ccc(S(=O)(=O)N2CCN(C(=O)COC(=O)C3CCC3)CC2)cc1 | -2 | -10 | 7 | 12 | / | / | /
Cc1cccc(C(CC(=O)N2CCCCC2)c2ccccc2)c1O (stereo unspecified) | -4 | 1 | 23 | 0 | -1 | -2 | /
O=C(CCS(=O)(=O)c1ccc(Br)cc1)NCc1cccs1 | -18 | -1 | 14 | 8 | 2 | -2 | /
Cc1cc(O)c(-c2cc(C(=O)Nc3cccnc3)[nH]n2)cc1C | -178 | -188 | -314 | -41 | -4 | -4 | -114
O=C(Cc1ccc(-c2ccccc2)cc1)NCc1ccccc1 | 62* | 104* | 42 | -25 | -2 | 0 | 47
Cc1ccc(Cl)c(N/C=C/C(=O)c2ccccc2)c1 | -181 | -144 | -138 | -229 | 5 | -2 | -80
CCCCOC(=O)CSc1n[nH]c(=O)[nH]c1=O | -4 | 19 | 28 | 24 | -1 | 0 | /
CCSc1ncc(Cl)c(C(=O)Nc2ccc(S(=O)(=O)Nc3ncccn3)cc2)n1 | -4 | 5 | 21 | 13 | 0 | 0 | /
Cc1cc(C)n(-c2nc(NCCCN(C)C)c3c4c(sc3n2)COC(C)(C)C4)n1 | 9 | -5 | 29 | -10 | 2 | -4 | /
CC(=O)c1ccc(NC(=O)c2ccc(S(=O)(=O)c3ccccc3)cc2)cc1 | -9 | -9 | 9 | -16 | -2 | -3 | /
COc1ccccc1N1CCN(C(=O)c2cc3sccc3n2C)CC1 | -1 | 10 | 34 | -1 | -1 | -1 | /
COc1cc(SC)ccc1C(=O)N(Cc1ccccc1)c1ccccn1 | -22 | 23 | -7 | -32 | 0 | -2 | /
Cc1ccc(C(=O)Nc2ccc(N3CCCCC3)cc2)cc1 | -176 | / | -81 | -161 | / | / | -113
C=CCNc1cnn(-c2ccccc2)c(=O)c1Cl | -22 | -58 | -25 | -10 | -3 | -3 | /
O=C(NCc1ccco1)C1CC(c2cc(C(F)(F)F)cc(C(F)(F)F)c2)=NO1 (stereo unspecified) | 62* | 6 | 48 | -28 | / | / | 20
CCN1CCN(S(=O)(=O)c2ccc(Cl)c(C(=O)N(C)Cc3ccco3)c2)CC1 | 6 | / | -4 | 17 | / | / | /
Nc1nc(NCCc2ccccc2)nc(NCCO)c1[N+](=O)[O-] | 1 | 53 | -21 | -47 | 0 | -3 | /
O=S(=O)(c1ccccc1)N1CC=C(c2ccccc2)CC1 | 3 | 12 | 21 | 21 | 0 | 2 | /
COc1cc(OC)c2c(-c3cccc(-c4cccc(C)c4)c3)cc(=O)oc2c1 | / | / | 44 | -27 | / | / | /

Compound activity: PubChem, several laboratories
